Laboratory results reported in ChEMBL document CHEMBL1127802, “Selective inhibitors of monoamine oxidase. 2. Arylamide SAR” (J Med Chem, 1994).

How the values were obtained:
[1] = target: T1, MAO B (monoamine oxidase B) (Rattus norvegicus, UniProt P19643); assay: Inhibitory activity against monoamine oxidase B (MAO B) from rat brain using a radiometric procedure with [14C]phenylethylamine at 1 uM; details: rat brain monoamine oxidase B preparation, probe [14C]phenylethylamine
T1 sequence (P19643 whole entry): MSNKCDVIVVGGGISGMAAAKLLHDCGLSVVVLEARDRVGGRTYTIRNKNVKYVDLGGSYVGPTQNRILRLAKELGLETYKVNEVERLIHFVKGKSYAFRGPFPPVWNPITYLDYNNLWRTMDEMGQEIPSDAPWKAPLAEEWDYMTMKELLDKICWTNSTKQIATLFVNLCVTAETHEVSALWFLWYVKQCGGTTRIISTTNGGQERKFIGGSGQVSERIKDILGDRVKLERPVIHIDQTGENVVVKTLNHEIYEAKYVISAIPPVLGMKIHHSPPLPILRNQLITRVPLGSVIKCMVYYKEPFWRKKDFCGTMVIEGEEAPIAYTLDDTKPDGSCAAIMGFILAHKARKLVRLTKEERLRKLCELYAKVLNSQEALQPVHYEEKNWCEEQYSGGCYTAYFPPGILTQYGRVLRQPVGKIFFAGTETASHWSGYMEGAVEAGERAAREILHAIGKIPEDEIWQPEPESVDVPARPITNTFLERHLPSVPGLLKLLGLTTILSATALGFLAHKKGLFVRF
Method in brief: (§1)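 Rat brain mitochondrial MAO extract was preincubated ± inhibitor for 15 min at 37 °C in 50 mM potassium phosphate, pH 7.4. […] Pargyline (2 mM) defined blanks. Acid stop, ethyl acetate/toluene extraction and scintillation counting followed. Triplicate means gave % inhibition, and IC50 was extrapolated from % inhibition vs log concentration plots.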

[2] = target: T2, MAO A (monoamine oxidase A) (Rattus norvegicus, UniProt P21396); assay: Inhibitory activity against monoamine oxidase A (MAO A) from rat brain using a radiometric procedure with [3H]5-HT at 1 uM; details: rat brain monoamine oxidase A preparation, probe [3H]5-HT
T2 sequence (P21396 whole entry): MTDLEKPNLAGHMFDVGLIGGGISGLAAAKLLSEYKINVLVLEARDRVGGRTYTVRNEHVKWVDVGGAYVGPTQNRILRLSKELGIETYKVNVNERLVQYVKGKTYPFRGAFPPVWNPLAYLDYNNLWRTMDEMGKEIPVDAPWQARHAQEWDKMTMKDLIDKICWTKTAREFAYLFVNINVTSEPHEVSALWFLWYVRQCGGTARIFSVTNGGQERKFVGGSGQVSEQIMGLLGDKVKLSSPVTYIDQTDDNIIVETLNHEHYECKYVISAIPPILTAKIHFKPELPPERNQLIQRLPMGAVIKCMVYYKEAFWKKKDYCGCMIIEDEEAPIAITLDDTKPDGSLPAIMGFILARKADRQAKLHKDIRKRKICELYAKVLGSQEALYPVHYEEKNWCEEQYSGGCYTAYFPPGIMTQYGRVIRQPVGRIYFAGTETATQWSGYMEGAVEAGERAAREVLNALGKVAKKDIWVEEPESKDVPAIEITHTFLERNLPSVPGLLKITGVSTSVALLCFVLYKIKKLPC
Method in brief: (§2)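 Rat brain mitochondrial MAO extract was preincubated with or without inhibitor for 15 min at 37 °C in 50 mM potassium phosphate, pH 7.4. […] Blanks contained 2 mM pargyline. Reactions were stopped with HCl, products extracted into ethyl acetate/toluene and counted by scintillation. Triplicates were averaged as % inhibition, and IC50 was taken from % inhibition vs log concentration.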

[3] = target: T1, MAO B (monoamine oxidase B); assay: Inhibitory activity against monoamine oxidase B (MAO B) from rat brain using a radiometric procedure with [14C]- phenethylamine at 1 uM; details: rat brain monoamine oxidase B preparation, probe [14C]-phenethylamine; method in brief: as §1
[4] = target: T2, MAO A (monoamine oxidase A); assay: Inhibitory activity against monoamine oxidase A (MAO A) from rat brain using a radiometric procedure with [3H]- serotonin at 1 uM; details: rat brain monoamine oxidase A preparation, probe [3H]-serotonin; method in brief: as §2
[5] = target: T3, Amine oxidase [flavin-containing] A (Rattus norvegicus, UniProt P21396); assay: Inhibitory activity against monoamine oxidase A (MAO A) from rat brain using a radiometric procedure with [3H]5-HT; method in brief: as §2
T3 sequence (P21396 whole entry): T2 sequence (P21396 whole entry)

[6] = target: T2, MAO A (monoamine oxidase A); assay: Inhibitory activity against monoamine oxidase A (MAO A) from rat brain using a radiometric procedure with [3H]5-HT at 10 uM; details: rat brain monoamine oxidase A preparation, probe [3H]5-HT; method in brief: as §2
[7] = target: T1, MAO B (monoamine oxidase B); assay: Inhibitory activity against monoamine oxidase B (MAO B) from rat brain using a radiometric procedure with [14C]phenylethylamine at 10 uM; details: rat brain monoamine oxidase B preparation, probe [14C]phenylethylamine; method in brief: as §1
[8] = target: T4, Amine oxidase [flavin-containing] B (Rattus norvegicus, UniProt P19643); assay: Inhibitory activity against monoamine oxidase B (MAO B) from rat brain using a radiometric procedure with [14C]- phenethylamine.; method in brief: as §1
T4 sequence (P19643 whole entry): T1 sequence (P19643 whole entry)

[9] = target: T3, Amine oxidase [flavin-containing] A; assay: Inhibitory activity against monoamine oxidase A (MAO A) from rat brain using a radiometric procedure with [3H]- serotonin.; method in brief: as §2
[10] = target: T1, MAO B (monoamine oxidase B); assay: Inhibitory activity against monoamine oxidase B (MAO B) from rat brain using a radiometric procedure with [14C]phenylethylamine at 0.1 uM; details: rat brain monoamine oxidase B preparation, probe [14C]phenylethylamine; method in brief: as §1
[11] = target: T1, MAO B (monoamine oxidase B); assay: Inhibitory activity against monoamine oxidase B (MAO B) from rat brain using a radiometric procedure with [14C]phenylethylamine at 0.3 uM; details: rat brain monoamine oxidase B preparation, probe [14C]phenylethylamine; method in brief: as §1

In the case of `CC(=O)NCc1ccc2c(c1)c1ccccc1n2C`, the inhibition at 1 µM [1] is reported as 30% and the inhibition [2] is reported as 16%.
For `CC(=O)Nc1ccc2[nH]ccc2c1`, the inhibition at 1 µM [3] was 0% and the inhibition at 1 µM [4] was 0%.
In the case of `CC(=O)Nc1ccc2c(c1)C(O)c1ccccc1-2` (stereo not given), the IC50 [5] is reported as 300 nM.
In the case of `CC(=O)Nc1cccc2c1C(=O)c1ccccc1C2=O`, the inhibition at 1 µM [4] is reported as 12%.
`CC(=O)Nc1ccc2c3ccccc3n(CCCN3CCN(C)CC3)c2c1` was tested, and the inhibition [6] was 80%.
With `CC(=O)Nc1cc2c(ccc3ccccc32)oc1=O` the inhibition at 1 µM [3] was 12% and the inhibition at 1 µM [4] was 10%.
For `CC(=O)NC(C)c1ccc2c(c1)[nH]c1ccccc12` (stereo not given), the inhibition at 1 µM [1] was 20% and the inhibition [2] was 7%.
`CC(=O)Nc1ccc2c(c1)CCC2` was tested, and the inhibition at 1 µM [1] was 37% and the inhibition [2] was 13%.
For `CC(=O)Nc1ccc2c(c1)[nH]c1ccc(Br)cc12`, the inhibition [2] was 61%.
For `CC(=O)N(C)c1ccc2c(c1)-c1ccccc1S2(=O)=O`, the inhibition [2] was 0%.
With `O=CN(C=O)c1ccc2c(c1)S(=O)(=O)c1ccccc1C2=O` the inhibition [6] was 18% and the inhibition at 10 uM [7] was 3%.
`O=CNc1ccc2c(c1)-c1ccccc1S2(=O)=O` showed an IC50 [5] of 1000 nM.
`CC(=O)Nc1ccc2c(c1)S(=O)(=O)c1ccc(C)cc1C2=O` gave an IC50 [5] of 700 nM.
Work on `CC(=O)Nc1ccc2c(cnn2C(C)=O)c1` yielded an inhibition at 1 µM [3] of 27% and an inhibition at 1 µM [4] of 4%.
Work on `CCCc1ccc2c(c1)S(=O)(=O)c1cc(NC(C)=O)ccc1C2=O` yielded an IC50 [5] of 20 nM and an inhibition at 10 uM [7] of -7%.
For `CC(=O)Nc1ccc2c(c1)C(=O)c1ccccc1C2=O`, the IC50 [8] was 3500 nM and the IC50 [9] was 160 nM.
Work on `CC(=O)Nc1ccc2c(c1)N(C(C)=O)CC2` yielded an inhibition at 1 µM [1] of -27% and an inhibition [2] of 37%.
In the case of `CC(=O)Nc1nc2cc(C)c(C)cc2[nH]1`, the inhibition [6] is reported as 50% and the inhibition at 10 uM [7] is reported as 18%.
Compound `CC(=O)Nc1ccc(Oc2ccc(CS(C)(=O)=O)cc2)cc1` has an inhibition at 1 µM [1] of 25% and an inhibition [2] of 31%.
`CCCC(=O)Nc1ccc2c(c1)[nH]c1ccccc12` showed an inhibition [2] of 36%.
Work on `CC(=O)Nc1ccc2c(c1)c(O)nc1ccccc12` yielded an inhibition at 1 µM [1] of 0% and an inhibition [2] of 55%.
Compound `Nc1ccc2[nH]c(=O)c3ccccc3c2c1` has an inhibition [6] of 0%.
`CC(=O)Nc1nc2cc(C)c(C)cc2s1` showed an inhibition [6] of 54% and an inhibition at 10 uM [7] of 38%.
`CC(=O)Nc1ccc2c3ccccc3n(C)c2c1` was tested, and the IC50 [5] was 30 nM.
`CC(=O)Nc1ccc2c(c1)S(=O)(=O)c1ccccc1O2` showed an inhibition at 0.1 µM [10] of 0% and an IC50 [5] of 14 nM.
Compound `CCC(=O)Nc1ccc2c(c1)-c1ccccc1S2(=O)=O` has an IC50 [5] of 1200 nM.
For `CCc1ccc2c(c1)C(=O)c1ccc(NC(C)=O)cc1S2(=O)=O`, the inhibition at 0.3 µM [11] was 15% and the IC50 [5] was 10 nM.
Work on `CC(=O)Nc1ccc2c(O)c3ccccc3nc2c1` yielded an inhibition at 1 µM [1] of 21% and an inhibition [2] of 72%.
